These results are taken from ChEMBL document CHEMBL4196091 (Eur J Med Chem, 2018).

The test system of assay [1] is HT-29. Briefly: Downregulation of hTERT gene expression in human HT-29 cells assessed as hTERT mRNA level at 9 nM after 48 hrs by RT-PCR method (reference value: 100%). It is filed as functional. The essentials: (§1)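 HT-29 cells were taken at 70–80% confluence and seeded at 1.5 x 10^5 per well. After 24 h they were exposed to compound for 48 h. Total RNA was isolated and TaqMan RT-qPCR run for VEGF-A, c-MYC and hTERT, normalized to β-actin. Expression is given as percent of DMSO control, with at least three measurements and one-sample t-tests.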

Assay [2] concerns A549. As to the kind of experiment: Cell cycle arrest in human A549 cells assessed as accumulation at S phase at 20 nM after 24 hrs by propidium iodide staining based flow cytometry (reference value: 15 +/- 6%). It is filed as functional. The essentials:
(§2)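 A549 cells maintained in DMEM (1 g/L glucose, 2 mM glutamine, penicillin/streptomycin/amphotericin B, 10% FBS) and treated for 24 h. Cells were then fixed, RNase-treated and stained with propidium iodide. DNA content was measured by flow cytometry to give cell-cycle phase distribution, including a sub-G1 peak. Data are means (±SD) of two experiments.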

In assay [3] the test system is A549. Briefly: Cell cycle arrest in human A549 cells assessed as accumulation at G0/G1 phase at 20 nM after 24 hrs by propidium iodide staining based flow cytometry (reference value: 73 +/- 3%). Type of assay: functional. Put shortly: as §2
(A flow cytometer gives signals particle by particle.)

Assay [4] deals with HT-29. As to the kind of experiment: Downregulation of c-Myc gene expression in human HT-29 cells assessed as c-Myc mRNA level at 9 nM after 48 hrs by RT-PCR method (reference value: 100%). It is filed as functional. Put shortly: as §1
Assay [5] deals with A549. Briefly: Cell cycle arrest in human A549 cells assessed as accumulation at G2/M phase at 3 nM after 24 hrs by propidium iodide staining based flow cytometry. Type of assay: functional. Put shortly: as §2
Assay [6] deals with A549. Briefly: Cell cycle arrest in human A549 cells assessed as accumulation at G2/M phase at 20 nM after 24 hrs by propidium iodide staining based flow cytometry (reference value: 11 +/- 4%). Type of assay: functional. The essentials:
as §2

Assay [7] deals with MCF7. Briefly: Antiproliferative activity against human MCF7 cells after 2 days by MTT assay. Type of assay: functional, cell-based. Conditions: MCF7, 48 h. (Tetrazolium assays rely on reduction of a dye to a coloured formazan, in cell work by metabolically active cells.)
Assay [8] concerns A549. As to the kind of experiment: Cell cycle arrest in human A549 cells assessed as accumulation at sub-G0 phase at 20 nM after 24 hrs by propidium iodide staining based flow cytometry (reference value: 2 +/- 1%). It is filed as functional. Put shortly: as §2
Assay [9] deals with A549. As to the kind of experiment: Antiproliferative activity against human A549 cells after 2 days by MTT assay. Type of assay: functional, cell-based. As to conditions: A549, 48 h.
In assay [10] the test system is HEK293. As to the kind of experiment: Antiproliferative activity against HEK293 cells after 2 days by MTT assay. Type of assay: ADME, cell-based. Conditions: Homo sapiens, HEK293, 48 h.
The subject of assay [11] is HT-29. As to the kind of experiment: Downregulation of VEGF gene expression in human HT-29 cells assessed as VEGF mRNA level at 9 nM after 48 hrs by RT-PCR method (reference value: 100%). It is filed as functional. Put shortly:
as §1

Assay [12] deals with HT-29. Briefly: Antiproliferative activity against human HT-29 cells after 2 days by MTT assay. It is filed as functional, cell-based. As to conditions: HT-29, 48 h.
Assay [13] deals with HT-29. Briefly: Inhibition of VEGF protein secretion in human HT-29 cells assessed as VEGF protein level at 9 nM after 48 hrs by ELISA (reference value: 100%). It is filed as functional. On the set-up: scale not given: the % may be the effect or the level left. On the technique in general: An ELISA detects its analyte on a solid surface through an enzyme-linked reagent.
Assay [14] concerns HT-29. As to the kind of experiment: Downregulation of VEGF gene expression in human HT-29 cells assessed as VEGF mRNA level at 0.5 nM after 48 hrs by RT-PCR method (reference value: 100%). Type of assay: functional. The essentials: as §1
Assay [15] concerns HT-29. As to the kind of experiment: Downregulation of c-Myc gene expression in human HT-29 cells assessed as c-Myc mRNA level at 0.5 nM after 48 hrs by RT-PCR method (reference value: 100%). Type of assay: functional. Put shortly: as §1
The subject of assay [16] is HT-29. As to the kind of experiment: Inhibition of VEGF protein secretion in human HT-29 cells assessed as VEGF protein level at 0.5 nM after 48 hrs by ELISA (reference value: 100%). Type of assay: functional. On the set-up: scale not given: the % may be the effect or the level left.
Assay [17] deals with HT-29. Briefly: Downregulation of hTERT gene expression in human HT-29 cells assessed as hTERT mRNA level at 0.5 nM after 48 hrs by RT-PCR method (reference value: 100%). Type of assay: functional. The essentials: as §1

Active and inactive are the calls of the source. No cut-off for these calls is given here.

Regarding `COc1cc2c(c(OC)c1OC)-c1ccc(OC)c(=O)cc1[C@@H](NC(=O)c1ccc(Br)cc1)CC2`, the Activity is reported as more than 100% in assay [1]; 16% in assay [2]; 25% in [3]; 41% in [4]; 56% in assay [6]; 4% in assay [8]. Also, the Activity in assay [11] came out at 37%; in assay [13], 62%. Besides, the result in assay [5] was Active. In addition, the half-inhibitory concentration (IC50) (commonly the midpoint of a concentration-inhibition curve) in assay [7] was determined as 8.9 nM; in assay [9], 4.2 nM; in assay [10], 7.8 nM; in assay [12], 11.4 nM.
With `COc1cc2c(c(OC)c1OC)-c1ccc(OC)c(=O)cc1[C@@H](NC(=O)c1cccc(Br)c1)CC2`, the Activity turned out to be 16% in [2]; 29% in [3]; 61% in [14]; 51% in assay [6]; 34% in [15]; 79% in [16]. The Activity is listed as 4% in [8] and 91% in assay [17]. The result in assay [5] was Active. Besides, the IC50 in [7] came out at 0.363 nM; in assay [9], 14 nM; in assay [10], 1.1 nM; in assay [12], 0.56 nM.
